The values that follow come from ChEMBL document CHEMBL6078712, “Triterpenoid phthalimides as selective anti-cancer agents targeting mitochondrial apoptosis” (Eur J Med Chem, 2025).

Activity calls are given as the source filed them. The calls are words filed in the database; no cut-off is given here.

Data set [1] relates to CCRF-CEM. Description: Cytotoxicity against human CCRF-CEM cells assessed as inhibition of cell growth incubated for 72 hrs by MTS assay. It is filed as functional, cell-based. The method in brief:
(§1)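 MTS assay on eight human cancer lines and two non-tumour fibroblast lines. IC50 is the concentration that inhibits cell growth by 50 %. SD typically up to 15 % of the mean.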
On the technique in general: Formazan colour is commonly taken as a measure of viable cells.

The test system of data set [2] is U2OS. Put plainly: Cytotoxicity against human U2OS cells assessed as inhibition of cell growth incubated for 72 hrs by MTS assay. It counts as functional, cell-based. The essentials:
as §1

A short description of data set [3]: Cytotoxicity against human BJ cells assessed as inhibition of cell growth incubated for 72 hrs by MTS assay. It is filed as toxicity, cell-based. The essentials: as §1
A short description of data set [4]: Stability in human plasma assessed as compound remaining at 2 uM incubated for 15 mins by RF-MS analysis. It counts as ADME, cell-free. Particulars: read-out: Stability. The essentials:
(§2)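 Human plasma stability, plasma protein binding and liver microsome stability, each run in triplicate. Error deviations below 10 %.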

A short description of data set [5]: Stability in human plasma assessed as compound remaining at 2 uM incubated for 120 mins by RF-MS analysis. Particulars: read-out: Stability. It is filed as ADME, cell-free. The essentials:
as §2

The nature of data set [6]: Metabolic stability in human liver microsomes assessed as parent compound remaining at 2 uM incubated for 15 mins in presence of NADPH by RF-MS analysis. It counts as ADME, Microsome. Particulars: read-out: Stability. The method in brief: as §2
(Liver microsomes are vesicles of endoplasmic reticulum, rich in cytochrome P450 enzymes.)

Data set [7] can be described thus: Metabolic stability in human liver microsomes assessed as parent compound remaining at 2 uM incubated for 60 mins in presence of NADPH by RF-MS analysis. Particulars: read-out: Stability. It counts as ADME, Microsome. The essentials:
as §2

Data set [8] concerns CCRF-CEM. Put plainly: Induction of apoptosis in human CCRF-CEM cells assessed as viable cells at 1 times IC50 incubated for 24 hrs by Annexin V-FITC and PI staining based flow cytometric analysis (reference value: 97.4 %). It counts as functional. The method in brief:
(§3)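 Washed in Ca2+-containing binding buffer, then stained 15 min at room temperature in the dark with Annexin V-FITC and propidium iodide (PI at half the kit-recommended level). Read at once by flow cytometry with a 488 nm laser, ≥10,000 cells. Debris excluded; quadrants viable, early apoptotic, late apoptotic/necrotic, necrotic. Three independent experiments.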
(A flow cytometer gives signals particle by particle.)

Data set [9] concerns CCRF-CEM. Description: Induction of apoptosis in human CCRF-CEM cells assessed as viable cells at 5 times IC50 incubated for 24 hrs by Annexin V-FITC and PI staining based flow cytometric analysis (reference value: 97.4 %). It counts as functional. The essentials:
as §3

The test system of data set [10] is CCRF-CEM. Description: Induction of apoptosis in human CCRF-CEM cells assessed as late apoptotic cells at 5 times IC50 incubated for 24 hrs by Annexin V-FITC and PI staining based flow cytometric analysis (reference value: 0.4 %). It is filed as functional. The essentials: as §3
Data set [11] deals with CCRF-CEM. Put plainly: Induction of apoptosis in human CCRF-CEM cells assessed as necrotic cells at 5 times IC50 incubated for 24 hrs by Annexin V-FITC and PI staining based flow cytometric analysis (reference value: 0.4 %). It is filed as functional. The essentials:
as §3

Data set [12] has as its system CCRF-CEM. Put plainly: Inhibition of DNA synthesis in human CCRF-CEM cells at 5 times IC50 incubated for 24 hrs by BrdU incorporation based flow cytometry. It counts as functional. The essentials:
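Fixed in ice-cold 70 % ethanol, DNA denatured in 2 M HCl for 30 min, neutralised with borax. Stained with anti-BrdU plus FITC secondary, then PI/RNase A for 1 h. Flow cytometry; % BrdU-positive cells.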

Data set [13] relates to CCRF-CEM. Put plainly: Induction of cell cycle arrest in human CCRF-CEM cells assessed as downregulation of Cyclin D expression at 5 times IC50 incubated for 24 hrs by Western blotting analysis. It is filed as functional, cell-based. The method in brief: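 30 µg protein per lane on SDS-PAGE, transferred to nitrocellulose, blocked in 5 % BSA/TBS-Tween. Primary antibodies overnight at 4 °C (Akt, P-Akt Ser473, STAT-3, caspase-3, PARP, cyclin D, cyclin A, Bcl-xL, Bak, Bid, Bim), then HRP secondary and ECL detection. GAPDH as loading control.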

The IC50 is the concentration that inhibits the measured activity by half. Consider `CC(=O)O[C@H]1CC[C@]2(C)[C@H]3CC[C@@H]4[C@H]5[C@H](c6cc7c(c(-c8ccccc8)c6)C(=O)N(c6cc[nH]n6)C7=O)CC[C@]5(C(=O)O)CC[C@@]4(C)[C@]3(C)CC[C@H]2C1(C)C`, for which the values for the IC50 in [1] and in [2] were 5.13 µM and 13.8 µM, respectively. In addition, the IC50 at 72 h in data set [3] turned out to be 31.8 µM. For the same compound, the remaining at 0.25 h, 2 µM in data set [4] worked out at 97%; in [6], 99%. Further, the remaining at 2 h, 2 µM in data set [5] amounted to 86%. The remaining at 1 h, 2 µM in [7] worked out at 81%. The Activity in data set [8] is 92.8%; in data set [9], 86.5%; in data set [10], 5.5%; in data set [11], 0.1%. For the same compound, the “inhibition (INH)” value in data set [12] came out at 9.9%. Besides, the result in [13] was Active.
